Source: ChEMBL document CHEMBL3351538, “Complete stereochemistry and preliminary structure-activity relationship of rakicidin A, a hypoxia-selective cytotoxin from Micromonospora sp” (J Nat Prod, 2014)

Legend:
[1] = Cytotoxicity against human HCT8 cells under normoxic condition after 2 days by crystal violet method; settings: HCT-8, 2 d
PANC-1 = test: Selectivity index, ratio of IC50 for human PANC1 cells under normoxic condition to IC50 for human PANC1 cells under hypoxic condition; type: functional
[2] = Cytotoxicity against human PANC1 cells under hypoxic condition […] by crystal violet method; type: functional, cell-based; settings: PANC-1
Outline: (§1)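 HCT-8 or PANC-1 cells seeded at 2 × 10^4 per well in duplicate plates and preincubated 24 h to adhere. Serially diluted samples added, then cultures held 2 d either normoxic (5% CO2) or hypoxic (1% O2, modular chamber with oxygen indicator). Viability read by crystal violet staining under normoxic conditions.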

HCT-8 = test: Selectivity index, ratio of IC50 for human HCT8 cells under normoxic condition to IC50 for human HCT8 cells under hypoxic condition; type: functional
[3] = Cytotoxicity against human HCT8 cells under hypoxic condition […] by crystal violet method; type: functional, cell-based; settings: HCT-8
Outline: as §1

[4] = Cytotoxicity against human PANC1 cells under normoxic condition after 2 days by crystal violet method; settings: PANC-1, 2 d

C=C1/C=C/C(=O)N(C)CC(=O)N[C@H]([C@@H](O)C(N)=O)C(=O)O[C@@H]([C@H](C)CCCCCCCCCCCC(C)C)[C@H](C)C(=O)N1
IC50 [1]: 3.9 µM
Ratio IC50 (PANC-1): 6.3
IC50 [2]: 0.37 µM
Ratio IC50 (HCT-8): 12.8
IC50 [3]: 0.3 µM
IC50 [4]: 2.3 µM

C=C1/C=C/C(=O)N(C)CC(=O)NC(C(O)C(N)=O)C(=O)OC(C(C)CCCCCCCCCCCCC(C)C)C(C)C(=O)N1 (stereo not given)
IC50 [1]: 2.1 µM
Ratio IC50 (PANC-1): 4.3
IC50 [2]: 0.71 µM
Ratio IC50 (HCT-8): 10
IC50 [3]: 0.21 µM
IC50 [4]: 3.1 µM

C=C1/C=C/C(=O)N(C)CC(=O)N[C@H]([C@@H](O)C(N)=O)C(=O)O[C@@H]([C@H](C)CCCCCCCCCCCCCC(C)C)[C@H](C)C(=O)N1
IC50 [1]: 9.4 µM
Ratio IC50 (PANC-1): 3.8
IC50 [2]: 4.7 µM
Ratio IC50 (HCT-8): 5.2
IC50 [3]: 1.8 µM
IC50 [4]: 17.9 µM

CC(C)CCCCCCCCCCC[C@@H](C)[C@@H]1OC(=O)[C@@H]([C@@H](O)C(N)=O)NC(=O)CN(C)C(=O)CCC(C)NC(=O)[C@H]1C (stereo not given in full)
IC50 [1]: 27.7 µM
Ratio IC50 (PANC-1): 0.26
IC50 [2]: 75.4 µM
Ratio IC50 (HCT-8): 4.3
IC50 [3]: 6.5 µM
IC50 [4]: 19.3 µM

CC(C)CCCCCCCCCCC[C@@H](C)[C@H](O)[C@H](C)C(=O)NC(C)CCC(=O)N(C)CC(=O)N[C@@H](C(=O)O)[C@@H](O)C(N)=O (stereo not given in full)
IC50 [1]: 33.9 µM
IC50 [2]: > 80 µM
Ratio IC50 (HCT-8): 0.54
IC50 [3]: 63.4 µM
IC50 [4]: 27.4 µM

COc1cccc2c1C(=O)c1c(O)c3c(c(O)c1C2=O)C[C@@](O)(C(=O)CO)C[C@@H]3O[C@H]1C[C@H](N)[C@H](O)[C@H](C)O1 [DOXORUBICIN]
IC50 [1]: 2.4 µM
Ratio IC50 (PANC-1): 0.21
IC50 [2]: 5.4 µM
Ratio IC50 (HCT-8): 0.12
IC50 [3]: 19.6 µM
IC50 [4]: 1.1 µM
